According to ChEMBL document CHEMBL3585337, “Selective inhibition of prolyl 4-hydroxylases by bipyridinedicarboxylates” (Bioorg Med Chem, 2015):
Activity calls are given as the source filed them. The rule behind the calls is not given here.

Columns and labels:
[1] = Binding affinity to Fe(2) assessed as half maximal concentration required for binding 20 uM Fe(2) in pH 7.0 sodium phosphate buffer
Procedure, shortened: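 Ligand at 3–500 µM in 10 mM sodium phosphate pH 7.0, started by adding freshly made FeSO4 (20 µM). Equilibrated 15 min, then absorbance read at complex λmax with the no-ligand blank subtracted. Absorbance plotted against log ligand, and Fe20-EC50 taken by sigmoidal non-linear regression. Triplicate; mean ± SE.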

[2] = molecular target: Egl nine homolog 1 (Homo sapiens) (UniProt Q9GZT9); experiment: Inhibition of N-terminal hexa-histidine tagged human PHD2 (181 to 426 amino acids) at 10 uM pre-incubated for 2 mins followed by alpha-ketoglutarate addition using HIF1alpha peptide (556 to 574 amino acids) and 50 uM FeSO4 by RP-HPLC method
Egl nine homolog 1 (Homo sapiens), sequence (Q9GZT9 2-426 limits assumed): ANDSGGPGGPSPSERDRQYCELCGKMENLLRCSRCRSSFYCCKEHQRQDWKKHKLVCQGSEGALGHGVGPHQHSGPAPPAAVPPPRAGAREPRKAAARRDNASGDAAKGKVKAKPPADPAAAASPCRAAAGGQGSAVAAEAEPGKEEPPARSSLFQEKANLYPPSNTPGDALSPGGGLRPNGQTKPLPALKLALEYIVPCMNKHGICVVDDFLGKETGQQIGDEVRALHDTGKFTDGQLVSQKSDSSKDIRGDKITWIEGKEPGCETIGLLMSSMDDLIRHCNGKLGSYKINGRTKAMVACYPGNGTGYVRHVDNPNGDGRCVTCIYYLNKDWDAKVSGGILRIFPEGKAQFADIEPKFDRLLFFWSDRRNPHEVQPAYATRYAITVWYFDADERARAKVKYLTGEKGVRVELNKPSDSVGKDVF
Procedure, shortened: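 5 µM NHis6-PHD2(181–426) in Tris-HCl pH 7.8 with 50 µM HIF-1α(556–574) peptide, 1 mg/mL BSA, 0.3 mg/mL catalase, 2 mM ascorbate, 1 mM DTT. Started with 35 µM α-ketoglutarate, 10 min at 30 °C, quenched by 60 s boiling. Conversion by C18 HPLC at 218 nm, relative to no-inhibitor control; three independent experiments.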

[3] = Binding affinity to Fe(2) assessed as Fe(compound)2+/3 complex formation at 150 uM in Tris buffer at pH 7.8 at 30 degC
Procedure, shortened: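 Assay buffer: 50 mM Tris-HCl pH 7.8, 1% w/v BSA, 100 µg/mL catalase, 2 mM sodium ascorbate, 100 µM AKG, 100 µM DTT, 50 µM FeSO4. Incubated at 30 °C with or without ligand (150 µM). Fe(ligand)3 2+ complex detected by UV–Vis spectrophotometry.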

[4] = molecular target: T1, Prolyl 4-hydroxylase subunit alpha-1 (Homo sapiens, UniProt P13674); experiment: Inhibition of human recombinant CP4H1 expressed in Escherichia coli Origami B(DE3) at 10 uM pre-incubated for 2 mins followed by alpha-ketoglutarate addition using dansylGlyProProGlyOEt substrate in Tris-HCl buffer at pH 7.8 at 30 degC by HPLC method
T1 sequence (P13674 whole entry): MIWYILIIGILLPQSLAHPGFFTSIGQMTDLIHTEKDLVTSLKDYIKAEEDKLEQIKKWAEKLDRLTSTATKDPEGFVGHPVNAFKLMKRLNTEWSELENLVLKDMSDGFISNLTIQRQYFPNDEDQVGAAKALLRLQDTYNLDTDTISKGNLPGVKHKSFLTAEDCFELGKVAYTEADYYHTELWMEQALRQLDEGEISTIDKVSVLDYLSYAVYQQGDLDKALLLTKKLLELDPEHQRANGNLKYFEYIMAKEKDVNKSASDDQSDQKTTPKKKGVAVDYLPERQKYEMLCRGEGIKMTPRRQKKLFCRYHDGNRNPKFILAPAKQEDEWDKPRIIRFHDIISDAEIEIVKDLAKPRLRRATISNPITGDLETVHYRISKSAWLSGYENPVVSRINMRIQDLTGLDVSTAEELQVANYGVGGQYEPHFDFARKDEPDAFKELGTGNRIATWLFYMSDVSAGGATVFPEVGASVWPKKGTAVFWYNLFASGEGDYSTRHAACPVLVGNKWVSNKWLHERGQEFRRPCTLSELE

[5] = molecular target: T1, Prolyl 4-hydroxylase subunit alpha-1; experiment: Inhibition of human recombinant CP4H1 expressed in Escherichia coli Origami B(DE3) pre-incubated for 2 mins followed by alpha-ketoglutarate addition using dansylGlyProProGlyOEt substrate in Tris-HCl buffer at pH 7.8 at 30 degC by HPLC method
[6] = molecular target: T1, Prolyl 4-hydroxylase subunit alpha-1; experiment: Inhibition of human recombinant CP4H1 expressed in Escherichia coli Origami B(DE3) pre-incubated for 2 mins followed by alpha-ketoglutarate addition using dansylGlyProProGlyOEt substrate in Tris-HCl buffer at pH 7.8 at 30 degC by HPLC based Cheng-Prussoff equation method
[7] = Inhibition of human collagen prolyl 4-hydroxylase

Row | SMILES | EC50 [1] | inhibition [2] | EC50 ([1]; read-out: EC50) | Activity [3] | inhibition [4] | IC50 [5] | Ki [6] | Ki [7]
1 | O=C(O)c1cccc(-c2cccc(C(=O)O)n2)n1 | Not Active | inactive | – | – | – | – | – | –
2 | O=C(O)c1ccnc(-c2cc(C(=O)O)ccn2)c1 | – | Active | 38 µM | Active | Active | – | – | –
3 | O=C(O)CNC(=O)C(=O)O | – | Active | – | – | – | – | – | –
4 | O=C(O)c1ccc(-c2cc(C(=O)O)ccn2)nc1 | – | Active | 78 µM | Active | > 90% | 1.2 µM | 0.2 µM | –
5 | O=C(O)c1ccnc(C(=O)O)c1 | – | Active | – | – | – | – | – | –
6 | O=C(O)c1cccnc1-c1ncccc1C(=O)O | Not Active | – | – | – | – | – | – | –
7 | O=C(O)c1ccnc(-c2cccc(C(=O)O)n2)c1 | – | inactive | 26 µM | – | – | – | – | –
8 | c1ccc(-c2ccccn2)nc1 | – | – | 43 µM | Active | inactive | – | – | –
9 | O=C(O)c1ccc(-c2ccc(C(=O)O)cn2)nc1 | – | inactive | 112 µM | Active | – | 0.84 µM | 0.14 µM | –
10 | O=C(O)c1ccc(-c2cccc(C(=O)O)n2)nc1 | – | inactive | 27 µM | – | – | – | – | –
11 | O=C(O)c1ccc(C(=O)O)nc1 [PYRIDINE-2,5-DICARBOXYLIC ACID] | – | inactive | – | – | Active | 15 µM | 2.6 µM | 0.8 µM
